Laboratory results from ChEMBL document CHEMBL4340525, “Tumor-Targeted Delivery of 6-Diazo-5-oxo-l-norleucine (DON) Using Substituted Acetylated Lysine Prodrugs” (J Med Chem, 2019).

Legend:
[1] = Prodrug conversion in human plasma suspended with human DU4475 cells assessed as 6-diazo-5-oxo-L-norleucine formation at 20 uM measured after 1 hr by LC-MS/MS analysis; type: ADME, cell-free
Procedure, shortened: (§1)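 Cells were grown in RPMI 1640 with 10% FBS, washed in DPBS and resuspended in human plasma at 10 million cells/mL. After 5 min preincubation at 37 °C, compound was added at 20 µM final for 1 h. The mix was centrifuged at 10 000g and the washed pellet and plasma were quantified separately. DON was read by LC-MS/MS after dabsyl chloride derivatisation, intact prodrug directly. Standard curves were made in naive cells or plasma.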

[2] = Prodrug conversion in human P493B cells suspended in human plasma assessed as 6-diazo-5-oxo-L-norleucine formation at 20 uM measured after 1 hr by LC-MS/MS analysis; type: ADME, cell-based; procedure, shortened: as §1
[3] = Drug level in human P493B cells suspended in human plasma assessed as tumor cell to plasma ratio by measuring 6-diazo-5-oxo-L-norleucine formation at 20 uM measured after 1 hr by LC-MS/MS analysis relative to 6-diazo-5-oxo-L-norleucine alone; type: ADME, cell-based; procedure, shortened: as §1
[4] = Prodrug conversion in human DU4475 cells suspended in human plasma assessed as 6-diazo-5-oxo-L-norleucine formation at 20 uM measured after 1 hr by LC-MS/MS analysis; type: ADME, cell-based; conditions: du-4475, 1 h; procedure, shortened: as §1
[5] = Prodrug conversion in human plasma suspended with human H69 cells assessed as 6-diazo-5-oxo-L-norleucine formation at 20 uM measured after 1 hr by LC-MS/MS analysis; type: ADME, cell-free; procedure, shortened: as §1
[6] = Prodrug conversion in human P493B cells suspended in human plasma assessed as deacetylation by measuring (6a) (S)-2-{(S)-2-[(Adamantane-1-carbonyl)-amino]-6-amino-hexanoylamino}-6-diazo-5-oxo-hexanoic acid isopropyl ester formation measured after 1 hr by HRMS analysis; type: ADME, cell-based
Procedure, shortened: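 Metabolite identification: compound was incubated 1 h with 10 million P493B cells suspended in 1 mL human plasma. Cell pellets were collected and metabolites identified by HRMS.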

Procathepsin L = Procathepsin L (Homo sapiens, UniProt P07711); assay: Stability of the compound assessed as recombinant human cathepsin L-mediated compound hydrolysis by measuring parent compound remaining at 1 uM measured after 3 hrs by UHPLC-MS analysis; type: ADME
Procathepsin L, sequence (P07711 whole entry): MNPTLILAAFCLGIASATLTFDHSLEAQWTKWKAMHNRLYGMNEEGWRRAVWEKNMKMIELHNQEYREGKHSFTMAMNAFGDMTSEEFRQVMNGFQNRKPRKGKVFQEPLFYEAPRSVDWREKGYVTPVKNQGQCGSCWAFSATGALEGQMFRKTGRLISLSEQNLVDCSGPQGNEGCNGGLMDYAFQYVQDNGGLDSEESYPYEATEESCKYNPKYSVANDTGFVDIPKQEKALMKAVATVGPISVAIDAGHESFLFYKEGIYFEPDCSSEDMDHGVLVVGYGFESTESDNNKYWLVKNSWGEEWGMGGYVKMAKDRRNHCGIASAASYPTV
Procedure, shortened: (§2)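 Compound at 1 µM was incubated at 37 °C with shaking in 50 mM MES pH 6 with 5 mM DTT. Recombinant human enzyme final levels: HDAC2 10 µg/mL, cathepsin B 1 µg/mL, cathepsin L 0.1 µg/mL, alone or cathepsins B+L combined. Aliquots were quenched in methanol with losartan at 0.25, 0.5, 1 and 3 h. Parent remaining by Q-TOF LC-MS.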

Cathepsin B = Cathepsin B (Homo sapiens, UniProt P07858); assay: Stability of the compound assessed as recombinant human cathepsin B-mediated compound hydrolysis by measuring parent compound remaining at 1 uM measured after 3 hrs by UHPLC-MS analysis; type: ADME; procedure, shortened: as §2
Homo sapiens [7] = species on record: Homo sapiens; assay: Stability of the compound assessed as recombinant human cathepsin L/cathepsin B-mediated compound hydrolysis by measuring parent compound remaining at 1 uM measured after 3 hrs by UHPLC-MS analysis; procedure, shortened: as §2
[8] = (§3) Antiproliferative activity against human P493B cells measured after 72 hrs by CellTiter 96 aqueous one solution cell proliferation assay; type: functional, cell-based
Procedure, shortened: (§4)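 P493B lymphoma cells seeded at 20 000 cells/well in growth medium. DMSO stocks added as a 1:10 serial dilution, final 0.2% DMSO. Cells grown 72 h with compound, then given CellTiter 96 AQueous reagent for 2 h and read by absorbance at 490 nm. EC50 obtained by nonlinear regression of log-transformed data.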

Homo sapiens [9] = species on record: Homo sapiens; assay: as §3; type: functional, cell-based; procedure, shortened: as §4
[10] = Stability of the compound in wild-type C57BL/6 mouse plasma assessed as de-esterification of carboxyl ester measured after 60 mins by HRMS analysis; type: ADME, cell-free; conditions: 1 h
[11] = Drug level in mouse EL4 cells implanted in CES1-deficient C57BL/6 mouse assessed as tumor cell to plasma ratio at 3.2 mg/kg, sc administered as single dose measured after 1 hr by LC-MS/MS analysis; type: ADME, organism-based
[12] = Tmax in CES1-deficient C57BL/6 mouse tumor implanted with mouse EL4 cells at 3.2 mg/kg, sc administered as single dose by LC-MS/MS analysis; type: ADME, organism-based, Neoplasm
Procedure, shortened: (§5)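 Male and female C57BL/6 CES1-/- mice, 6–8 weeks old, carried flank EL4 tumours from SC injection of 1 × 10^6 cells in PBS. Dosing began at about 400 mm3 mean tumour volume. Each mouse got one SC dose of 3.2 mg/kg (1 mg/kg DON equivalent) in ethanol/Tween 80/saline 5:10:85. Plasma, jejunum and tumour were taken at set times, n = 3 per time point. Prodrug and dabsyl-derivatised DON were measured by LC-MS/MS. Noncompartmental analysis: Cmax and Tmax observed, AUClast by log-linear trapezoidal rule.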

[13] = Tmax in CES1-deficient C57BL/6 mouse jejunum implanted with mouse EL4 cells at 3.2 mg/kg, sc administered as single dose by LC-MS/MS analysis; type: ADME, organism-based; conditions: in vivo, BLD = below limit of detection; procedure, shortened: as §5
[14] = Cmax in CES1-deficient C57BL/6 mouse plasma implanted with mouse EL4 cells assessed as 6-diazo-5-oxo-L-norleucine level at 3.2 mg/kg, sc administered as single dose by LC-MS/MS analysis; type: ADME, organism-based; set-up: dose 3.2 mg/kg, route subcutaneous; conditions: in vivo; procedure, shortened: as §5
[15] = AUC (0 to t) in CES1-deficient C57BL/6 mouse plasma implanted with mouse EL4 cells assessed as 6-diazo-5-oxo-L-norleucine level at 3.2 mg/kg, sc administered as single dose by LC-MS/MS analysis; type: ADME, organism-based; conditions: in vivo; procedure, shortened: as §5
[16] = AUC (0 to t) in CES1-deficient C57BL/6 mouse tumor implanted with mouse EL4 cells assessed as 6-diazo-5-oxo-L-norleucine level at 3.2 mg/kg, sc administered as single dose by LC-MS/MS analysis; type: ADME, organism-based, Neoplasm; conditions: in vivo; procedure, shortened: as §5
[17] = AUC (0 to t) in CES1-deficient C57BL/6 mouse jejunum implanted with mouse EL4 cells assessed as 6-diazo-5-oxo-L-norleucine level at 3.2 mg/kg, sc administered as single dose by LC-MS/MS analysis; type: ADME, organism-based; conditions: in vivo; procedure, shortened: as §5
[18] = Ratio of AUC (0 to t) in tumor to jejunum of CES1-deficient C57BL/6 mouse implanted with mouse EL4 cells assessed as 6-diazo-5-oxo-L-norleucine level at 3.2 mg/kg, sc administered as single dose by LC-MS/MS analysis; type: ADME, organism-based; conditions: in vivo
Procedure, shortened: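 Tissue-to-tissue ratios of DON AUClast came from noncompartmental analysis. EL4-bearing CES1-/- C57BL/6 mice received one SC dose of 3.2 mg/kg (1 mg/kg DON equivalent) in ethanol/Tween 80/saline 5:10:85. Tumour, jejunum and plasma were sampled over time, n = 3 mice per time point. DON was read by LC-MS/MS after dabsyl chloride derivatisation.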

[19] = Stability in human plasma assessed as parent compound remaining at 20 uM measured after 1 hr by LC-MS/MS analysis
[20] = AUC in CES1-deficient C57BL/6 mouse jejunum implanted with mouse EL4 cells assessed as 6-diazo-5-oxo-L-norleucine level at 3.2 mg/kg, sc administered as single dose by LC-MS/MS analysis; conditions: in vivo

In the case of `CC(=O)NCCCC[C@H](NC(=O)C12CC3CC(CC(C3)C1)C2)C(=O)N[C@@H](CCC(=O)C=[N+]=[N-])C(=O)OC(C)C`, the Drug metabolism [1] is reported as 0.25 to 0.5 µM, the Drug metabolism [2] is reported as 8.81 µM and the “fold change (FC)” value [3] is reported as 55. The Drug metabolism [4] was 11.8 µM, the Drug metabolism [5] was 0.25 to 0.5 µM and the Drug metabolism [6] was “Metabolite_Detected”. It also gave a Stability (Procathepsin L) of 36%, a Stability (Cathepsin B) of 64% and a Stability (Homo sapiens [7]) of 9%. The EC50 [8] was 5 µM, the Activity (Homo sapiens [9]) was “Dose-dependent effect” and the Stability [10] was “Unstable”. For the same compound, the Kp at 1 h [11] was 16, the Tmax [12] was 30 min and the Tmax [13] was “Bld”. It also gave a Cmax [14] of 440 nM, an AUCt [15] of 1.06 µM·h and an AUCt [16] of 5.07 nmol·h/g. The AUCt [17] was 0.45 nmol·h/g, the “Ratio AUC” value [18] was 11 and the Stability [19] was 107%. It also gave an AUC [20] of 0.45 nmol·h/g.
